We go through three compounds from ChEMBL document CHEMBL5230169, “QSAR, structure-based pharmacophore modelling and biological evaluation of novel platelet ADP receptor (P2Y12) antagonist” (RSC Med Chem, 2023).

What all share (type): cell-based
Experiment [1] has as its target P2Y purinoceptor 12 (Homo sapiens) (UniProt Q9H244). Nature of the experiment: Antagonist activity at P2Y12 receptor in human blood platelets assessed as inhibition of ADP-induced platelet aggregation at 0.1 uM compound preincubated with blood for 5 mins prior to ADP addition by electrode aggregometry assay. In short, it runs like this: (§1)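 Fresh hirudin-anticoagulated human whole blood from volunteers free of medication for seven days, tested within two hours of venepuncture. 300 μL blood mixed with 300 μL pre-warmed isotonic saline containing compound (0, 0.1, 1, 10 or 100 μM final) or vehicle (1% DMSO final). Incubated 5 min at 37 °C, then 20 μL 0.2 mM ADP added.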

Experiment [2] has the same target. Nature of the experiment: Antagonist activity at P2Y12 receptor in human blood platelets assessed as inhibition of ADP-induced platelet aggregation at 10 uM compound preincubated with blood for 5 mins prior to ADP addition by electrode aggregometry assay. To be noted: filed as antagonist. In short, it runs like this: as §1
For experiment [3] the target is unchanged. Nature of the experiment: Antagonist activity at P2Y12 receptor in human blood platelets assessed as inhibition of ADP-induced platelet aggregation at 1 uM compound preincubated with blood for 5 mins prior to ADP addition by electrode aggregometry assay. In short, it runs like this:
as §1

Molecules are shown by their SMILES.

In general, inhibition refers to the drop in the measured response relative to a control, in per cent.

Sequence of P2Y purinoceptor 12 (Homo sapiens) (Q9H244 whole entry): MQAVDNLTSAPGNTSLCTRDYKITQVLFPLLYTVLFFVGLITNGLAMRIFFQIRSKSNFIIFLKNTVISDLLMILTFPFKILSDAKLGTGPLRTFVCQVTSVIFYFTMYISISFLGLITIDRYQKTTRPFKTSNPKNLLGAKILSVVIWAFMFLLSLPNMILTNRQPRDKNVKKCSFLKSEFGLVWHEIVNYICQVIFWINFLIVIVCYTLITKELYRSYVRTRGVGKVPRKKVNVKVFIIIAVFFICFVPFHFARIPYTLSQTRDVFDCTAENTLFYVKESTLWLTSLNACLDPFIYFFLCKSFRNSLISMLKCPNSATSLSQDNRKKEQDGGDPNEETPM

As to `O=C(CCCCCCCC(=O)Nc1ccc2[nH]c3ccccc3c(=O)c2c1)Nc1ccc2[nH]c3ccccc3c(=O)c2c1`, the inhibition came to 4.75% in experiment [1], 41.1% in experiment [2] and 22.8% in experiment [3].
As for `CCOC(=O)c1cc(NC(=O)c2cc(NC(=O)c3cc(NC(=O)c4c(-c5ccccc5)noc4C)cn3C)cn2C)cn1C`, the inhibition in experiment [1] came out at 37%; in experiment [2], 61.8%; in experiment [3], 38.2%.
For the compound `O=C(CCC(=O)Nc1ccc2[nH]c3ccccc3c(=O)c2c1)Nc1ccc2[nH]c3ccccc3c(=O)c2c1`, the results for the inhibition in experiment [1], in experiment [2] and in experiment [3] were 22.3%, 57.8% and 33.6%, respectively.
